Bioassay records: PubChem, Johns Hopkins Ion Channel Center
TRPC4 inh: inhibitors of mouse TRPC4 channel, primary screen, Fluo4 calcium, HEK293 TRPC4beta/mu-opioid cells; Short transient receptor potential channel 4 (Mus musculus), Q9QUQ5; DAMGO-evoked Fluo4 calcium flux; active compounds read low; B-score at 10 µM; 300,000 compounds, 0.39% hits; AID 2247, 2010;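 active means B-score over 3 SD under the library average, no early fluorescence shift, positive overall ratio signal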
Target sequence (Q9QUQ5 whole entry, looked up): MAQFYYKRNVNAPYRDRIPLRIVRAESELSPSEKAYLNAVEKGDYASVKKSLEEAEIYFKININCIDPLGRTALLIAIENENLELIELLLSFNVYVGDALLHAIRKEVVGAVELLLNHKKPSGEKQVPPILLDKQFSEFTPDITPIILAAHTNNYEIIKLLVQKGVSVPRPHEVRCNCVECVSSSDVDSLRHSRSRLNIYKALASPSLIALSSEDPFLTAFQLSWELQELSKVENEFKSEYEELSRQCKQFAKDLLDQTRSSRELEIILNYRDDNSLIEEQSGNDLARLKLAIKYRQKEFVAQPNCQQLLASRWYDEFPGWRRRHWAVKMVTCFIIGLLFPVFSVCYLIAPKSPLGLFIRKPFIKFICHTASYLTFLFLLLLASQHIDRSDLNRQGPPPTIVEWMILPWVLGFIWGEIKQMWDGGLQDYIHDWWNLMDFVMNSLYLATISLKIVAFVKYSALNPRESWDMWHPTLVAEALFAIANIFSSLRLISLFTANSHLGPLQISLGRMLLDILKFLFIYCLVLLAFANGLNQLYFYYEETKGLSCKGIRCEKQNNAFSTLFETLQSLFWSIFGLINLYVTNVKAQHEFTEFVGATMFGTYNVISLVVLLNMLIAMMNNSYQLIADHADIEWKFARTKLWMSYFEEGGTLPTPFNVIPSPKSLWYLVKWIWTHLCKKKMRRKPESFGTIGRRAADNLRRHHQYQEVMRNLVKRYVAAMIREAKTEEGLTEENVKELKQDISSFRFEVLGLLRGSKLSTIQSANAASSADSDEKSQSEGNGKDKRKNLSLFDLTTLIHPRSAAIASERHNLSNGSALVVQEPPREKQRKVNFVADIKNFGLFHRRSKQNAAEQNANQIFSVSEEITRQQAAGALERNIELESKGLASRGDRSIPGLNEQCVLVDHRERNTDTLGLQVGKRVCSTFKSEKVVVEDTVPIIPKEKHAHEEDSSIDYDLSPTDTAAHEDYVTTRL
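Assay system: Stable TRPC4beta/mu-opioid receptor HEK293 cells | Reagent: DAMGO in two steps, submaximal then maximal | Compound dosing: Single concentration per test compound | Signal: Fluo4 Ca2+ flux fluorescence | Evaluation: Per-well B score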
TRPC4 act: activators of mouse TRPC4 channel, primary screen, Fluo4 calcium, HEK293 TRPC4beta/mu-opioid cells. AID 2237, 2010. Fluo4 calcium fluorescence; active compounds read high. B-score at 10 µM. 310,000 compounds, 0.49% hits;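 active means B-score above 5 SD of library B-scores, and initial fluorescence ratio not above library mean plus 5 SD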;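 further: positive B-score marks a calcium rise read as TRPC4 activation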
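Technique: kinetic Fluo4 calcium fluorescence; Test system: TRPC4beta and mu-opioid receptor HEK293 stable cells; Measure: B-scored integrated calcium fluorescence ratio; Benchmarks: low control buffer alone, high control maximal DAMGO; Schedule: 45 min room-temperature Fluo4 loading, 110 s read.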
TRPC6 activator: mouse TRPC6 channel activators, primary screen, cell-based, HEK293, membrane potential dye. B-score at 10 µM. Short transient receptor potential channel 6 (Mus musculus), Q61143. 310,000 compounds, 0.13% hits. HEK293-TRPC6 membrane potential dye fluorescence; active compounds read high;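 active means B-score of the integrated fluorescence ratio above library mean plus 3 SD, and starting fluorescence ratio within library mean plus 5 SD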;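 further: higher score means more depolarization so channel activation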
TRPC4 PAM: positive allosteric modulators of TRPC4, primary screen, cell-based, mouse TRPC4beta, HEK293 mu-opioid, Fluo-4 calcium | Short transient receptor potential channel 4 (Mus musculus), Q9QUQ5 | DAMGO EC20, Fluo-4 Ca2+ flux; active compounds read high | B-score at 10 µM | 310,000 compounds, 0.42% hits | AID 2227, 2009;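 active means B-score of calcium response area above 5 SD of library B-scores, with initial fluorescence ratio within 5 SD of library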;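 further: B-score of integrated fluorescence ratio over time as area under calcium response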
Kir21 block: inhibitors of mouse Kir2.1 inward-rectifier potassium channel; Inward rectifier potassium channel 2 (Mus musculus), P35561; HEK293-Kir2.1, FluxOR thallium flux fluorescence; active compounds read low; B-score at 10 µM; 310,000 compounds, 0.85% hits;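 active means fluorescence ratio B-score at or below minus 3 SD of library scores, with starting-brightness B-score within 2 SD, cut at about -4.2 in these data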;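 further: channel flux triggered by added potassium and thallium sulfate stimulus; B-score of peak minus minimum fluorescence over baseline after thallium stimulus; more negative B-score means stronger Kir2.1 block with less thallium influx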
TRPC6 inhibitor: mouse TRPC6 channel inhibitors, primary screen, cell-based, HEK293, membrane potential dye | Short transient receptor potential channel 6 (Mus musculus), Q61143 | ACh-evoked depolarization; active compounds read low | B-score at 10 µM | 310,000 compounds, 1.1% hits | AID 2553, 2010;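 active means B-score under library mean minus 3 SD, initial fluorescence not abnormally high, positive integrated signal ratio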;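 further: B-score derived from integrated fluorescence ratio over the kinetic read; more negative B-score means stronger inhibition of depolarization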
TRPC4 spec 2: mouse TRPC4 off-target activity of TRPC6 inhibitors, second screen; shares compounds with TRPC6 inhibitor; HEK293 TRPC4/MOR, membrane potential dye fluorescence; channel activated by saturating DAMGO dose; inhibition, % at 10 µM; 920 compounds, 42% hits; AID 2776;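 active means compounds whose fluorescence signal differed from control wells by over 3 SD, either direction, in both duplicate plates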
TRPC4 spec: mouse TRPC4 modulation by TRPC6 hits, confirmation, selectivity assay for TRPC6 inhibitor project, cell-based, HEK293 TRPC4/mu-opioid, membrane potential dye. shares compounds with TRPC6 inhibitor. membrane potential fluorescence. activity change, negative = inhibition, % at 10 µM. 920 compounds, 61% hits. AID 2777, 2010;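 active means rise or fall in signal beyond 3 SD of buffer-only wells in both replicate plates, either sign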;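 further: integrated kinetic ratio of fluorescence range over baseline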
HEK293 MPD ctr 2-1: nonspecific membrane potential effects, parental HEK293, confirmation, counter-screen for TRPC6 inhibitor project, cell-based, second counter screen | 920 compounds, 31% hits | shares compounds with TRPC6 inhibitor | parental HEK293 membrane potential dye fluorescence; maximal acetylcholine challenge after compound addition | signal change vs control, % at 10 µM | AID 2779, 2010;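 active means membrane potential signal moving either way by over 3 SD of the maximum-effect control, in both duplicate plates, meaning non-specific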
HEK293 MPD ctr-1: membrane potential modulation in parental HEK293, confirmation, counter-screen for TRPC6 inhibitor project, cell-based. shares compounds with TRPC6 inhibitor. parental HEK293 membrane potential dye fluorescence. membrane potential signal change, % at 10 µM. 920 compounds, 60% hits. AID 2780, 2010;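 active means membrane potential signal shifting up or down by more than 3 SD of buffer-only wells, on both duplicate plates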
HEK293 MPD ctr-2: parental HEK293 membrane potential modulation, confirmation, counter-screen for TRPC6 modulator project, cell-based; shares compounds with TRPC6 inhibitor; membrane potential dye fluorescence; membrane potential signal change, % at 10 µM; 2,400 compounds, 51% hits; AID 488924, 2010;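 active means membrane potential signal moves up or down beyond 5 SD from buffer-only wells, on both duplicate plates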
HEK293 MPD ctr 2-2: second check of TRPC6 modulator effects in parental HEK293 cells; shares compounds with TRPC6 inhibitor; membrane potential dye fluorescence; after compound, maximal acetylcholine stimulation; inhibition, % at 10 µM; 2,400 compounds, 14% hits; AID 488926;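 active means membrane potential signal drops by more than 5 SD from the mean control signal, in both duplicate plates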;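 further: plate controls were acetylcholine ECmax control wells for no effect and buffer only wells for full effect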
TRPC4 ctr mod: TRPC4 modulation by TRPC6 hit compounds, confirmation, selectivity assay for TRPC6 modulator project, cell-based, HEK293 TRPC4/mu-opioid, membrane potential dye, mouse. membrane potential fluorescence. percent change from control (negative = decrease, positive = increase), % at 10 µM. AID 488927, 2010. 2,400 compounds, 69% hits. shares compounds with TRPC6 inhibitor;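 active means membrane potential signal moved up or down beyond 5 SD of buffer control wells, in both duplicate plates, actives on both sides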;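 further: plate controls were assay buffer wells for no effect and DAMGO maximal-effect wells for full effect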
TRPC4/MOR inh 2: second check of whether TRPC6 modulators also affect mouse TRPC4. shares compounds with TRPC6 inhibitor. HEK293 TRPC4/mu-opioid, membrane potential dye fluorescence; stimulated with maximal-effect DAMGO. inhibition, % at 10 µM. 2,400 compounds, 55% hits. AID 488928;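 active means drop in membrane potential signal beyond 5 SD of the control wells in both duplicate plates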;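 further: TRPC4 counter screen for TRPC6 hits run under conditions tuned for TRPC6 not TRPC4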
TRPC6 block conf: mouse TRPC6 channel inhibitors, confirmation, HEK293 cells, membrane potential dye, duplicate | shares compounds with TRPC6 inhibitor | ACh-evoked depolarization | inhibition, % at 10 µM | 3,300 compounds, 43% hits;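 active means fluorescence ratio falls more than 5 SD below the full-stimulation control mean, in both duplicate runs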;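 further: integrated fluorescence ratio of peak minus minimum over baseline after agonist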
TRPC6 act conf: mouse TRPC6 channel activators, confirmation, HEK293 cells, membrane potential dye, duplicate; 2,800 compounds, 11% hits; HEK293-TRPC6 membrane potential dye fluorescence, FDSS; activation, % at 10 µM; shares compounds with TRPC6 inhibitor; AID 488961, 2010;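 active means ratio signal rise beyond 5 SD above unstimulated control wells' mean, seen in both duplicate runs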;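 further: plate controls were buffer EC0 wells for no effect and acetylcholine ECmax response for full effect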
Numbers without * were called inactive; i = inactive; / = not tested or not shown. Rows were chosen to be rich in hits. Some 3% of all compounds tested hit in one or more screens of this group.

SMILES	TRPC4 inh	TRPC4 act	TRPC6 activator	TRPC4 PAM	Kir21 block	TRPC6 inhibitor	HEK293 MPD ctr-2	HEK293 MPD ctr 2-2	TRPC4 ctr mod	TRPC4/MOR inh 2	TRPC6 block conf	TRPC6 act conf	others
Oc1sc(C=Nc2ccc(F)cc2)c2ccccc12	i	i	i	i	0.03	i	/	/	/	/	/	/
Cc1ccc(S(=O)(=O)N2CCC(C(=O)NNC(=O)c3cccnc3)CC2)cc1	i	i	i	i	0.93	i	/	/	/	/	/	/
NNc1ccc2c(C(F)(F)F)cc(C(F)(F)F)nc2n1	i	i	i	i	-0.15	i	/	/	/	/	/	/
Cc1nc2c(o1)CCc1ccccc1C2N1CCN(C)CC1 (stereo not drawn)	i	i	i	i	-0.26	-9.4*	/	/	/	/	74%*	/	TRPC4 spec 2=i;TRPC4 spec=8.0%*;HEK293 MPD ctr 2-1=-14%*;HEK293 MPD ctr-1=11%*
CCCN(CC(=O)Nc1ccccc1C)C(=O)c1ccc(=O)n(Cc2ccccc2)n1	i	i	i	i	0.64	-5.1*	90%*	i	16%*	i	i	i
O=C(COc1ccccc1)NCC(c1ccco1)N1CCCCC1 (stereo not drawn)	i	i	i	i	1.4	i	/	/	/	/	/	/
Cc1cc(C)c(OCCCNC2CCCC2)c(Br)c1	i	i	12*	i	-3.4	-5.4*	201%*	i	43%*	54%*	i	94%*
CC(=O)Nc1ccc(S(=O)(=O)N2CCN(c3cnn(C)c(=O)c3Cl)CC2)cc1	i	i	i	i	-0.03	i	/	/	/	/	/	/
CN(NC1OC(=O)c2ccccc21)c1ccccc1[N+](=O)[O-] (stereo not drawn)	i	i	i	i	-0.05	i	/	/	/	/	/	/
COc1cccc(CNC(=O)c2ccc(C)c(NC3=NC4CS(=O)(=O)CC4S3)c2)c1 (stereo not drawn)	i	i	i	i	1.1	i	/	/	/	/	/	/
O=C(NCC(c1ccco1)N1CCCC1)c1ccccc1F (stereo not drawn)	i	i	i	i	0.02	i	/	/	/	/	/	/
CC(C)(C)OC(=O)NCCCCCc1nnc(SCc2ccc(F)cc2)o1	i	i	i	i	-2.4	i	/	/	/	/	/	/
C=CCn1c(=N)c(C(=O)NCCCOC)cc2c(=O)n3cccc(C)c3nc21	i	i	i	i	-0.91	-5.2*	226%*	83%*	40%*	i	i	/
CCS(=O)(=O)N1CCCC(C(=O)N2CCc3ccccc3C2)C1 (stereo not drawn)	i	i	i	i	-2.4	i	/	/	/	/	/	/
Cc1ccccc1OCC(=O)NCCNC(=O)c1ccccn1	i	i	i	i	-0.73	i	/	/	/	/	/	/
O=C(Nc1ccccc1)Nc1n[nH]c2nnc(-c3ccccc3)c(-c3ccccc3)c12	i	i	i	i	0.14	i	/	/	/	/	/	/
O=C(C[n+]1cc2ccccc2c2ccccc21)c1ccccc1	-7*	49*	i	i	1.1	-9.8*	/	/	/	/	i	i	TRPC4 spec 2=33%*;TRPC4 spec=0.9%*;HEK293 MPD ctr 2-1=i;HEK293 MPD ctr-1=-486%*
COc1cnc(-c2ccccn2)nc1N(C)C	i	i	i	i	1.8	-5.2*	-76%*	i	-16%*	i	i	i
Cc1ccc(Cn2nnc3c(=O)[nH]c(C4CCN(S(=O)(=O)c5ccccc5F)CC4)nc32)cc1	i	i	i	i	-0.96	i	/	/	/	/	/	/
COc1cc(/C=C2\SC(=S)N(NS(=O)(=O)c3ccc(C)cc3)C2=O)ccc1O	i	i	23*	i	-0.05	i	614%*	i	90%*	29%*	i	110%*
N#C/C(=C\c1ccc(O)c(Br)c1)C(=O)N1CCCCC1	i	i	i	i	-0.14	i	/	/	/	/	/	/
c1ccc(-c2nc(N3CCNCC3)nc3ccccc23)cc1	i	i	i	18*	-7.2*	-8*	/	/	/	/	i	i	TRPC4 spec 2=40%*;TRPC4 spec=i;HEK293 MPD ctr 2-1=i;HEK293 MPD ctr-1=4.7%*
COc1ccccc1-n1c(-c2ccccc2)c[n+]2c1CCc1ccccc1-2	i	i	i	i	-14*	-9.9*	92%*	i	20%*	40%*	77%*	i	TRPC4 spec 2=i;TRPC4 spec=1.8%*;HEK293 MPD ctr 2-1=i;HEK293 MPD ctr-1=i
